Screening data from PubChem BioAssay.
TCR-CD3 inh = inhibitors of human TCR-CD3 interaction, primary screen, biochemical, fluorescence, TAMRA-labeled TCR probe; T-cell receptor (TCR); inhibition, % at 9.4 µM; 0.37% of 360,000 active; AID 651800, 2012; in the data active = inhibition above about 19%;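 note: recombinant mutant TCR 2C K166C tagged with TAMRA read by polarization; 0% = receptor in buffer alone and 100% = receptor with positive control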
HTRA1 inhibitor = HTRA1 serine protease inhibitors, primary screen, biochemical, fluorescence polarization, HTS; Q92743; recombinant HTRA1, FP-rhodamine activity-based probe; 0.5% of 340,000 active; inhibition, % at 5.96 µM; in the data active = inhibition above about 36%;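 note: 0% = enzyme with DMSO and 100% = wells lacking enzyme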
DDE Tn6 FP inh = inhibitors of Tn6 peptide binding to fibrin DD(E), primary screen, biochemical, fluorescence polarization, human fibrin, Tn6 probe. inhibition, % at 8.3 µM. 0.21% of 370,000 active. Fibrin DD(E) TRITC-Tn6 fluorescence polarization displacement. Fibrinogen beta chain (Homo sapiens), P02675. AID 720509, 2013;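 active = inhibition above a per-campaign cutoff: mean of compounds within control limits plus 3 SD, cut at about 15% in these data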;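 note: 0% = median of all compound wells on the plate and 100% = blocking peptide control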
ABHD4 inh = ABHD4 inhibitors, primary screen, biochemical, fluorescence polarization, mouse; 0.54% of 370,000 active; purified mABHD4, FP-Rh probe fluorescence polarization; (Lyso)-N-acylphosphatidylethanolamine lipase (Mus musculus), Q8VD66; inhibition, % at 8.92 µM; AID 720543, 2013;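 active = inhibition exceeding the mean over every tested compound plus 3 SD, cut at about 30% in these data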;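 note: 0% = plate median of compound wells and 100% = S159A mutant with DMSO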
Target sequence (Q8VD66 whole entry, looked up): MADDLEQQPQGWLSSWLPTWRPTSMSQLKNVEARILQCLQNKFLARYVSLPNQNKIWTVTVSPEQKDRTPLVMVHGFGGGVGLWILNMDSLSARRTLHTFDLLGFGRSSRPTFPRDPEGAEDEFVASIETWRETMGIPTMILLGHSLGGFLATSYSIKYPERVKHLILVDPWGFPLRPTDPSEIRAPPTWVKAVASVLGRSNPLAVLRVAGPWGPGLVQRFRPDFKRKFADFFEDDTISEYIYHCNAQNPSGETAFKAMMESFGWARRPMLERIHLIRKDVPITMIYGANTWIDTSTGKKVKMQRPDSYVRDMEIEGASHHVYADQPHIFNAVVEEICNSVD
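Assay system: mouse ABHD4 enzyme, wild type / Also added: fluorescent activity-based probe FP-Rh / Doses: single nominal dose of 8.92 µM, 0.89% DMSO final / Timing: 45 min compound pre-incubation plus 60 min probe step, 25 °C / Signal: FP readout, ex 525 nm / em 598 nm / Control set: S159A mutant/DMSO as 100%, compound-well median as 0%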
DDE Tn7 FP inh = inhibitors of Tn7 peptide binding to fibrin DD(E), primary screen, biochemical, fluorescence polarization, human fibrin, Tn7 probe. Fibrinogen beta chain (Homo sapiens), P02675. FP displacement of FITC-Tn7 peptide from fibrin DD(E); 0% = median of compound wells per plate. inhibition, % at 8.3 µM. 0.13% of 370,000 active;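 active = inhibition above the mean of compounds falling within the control limits plus 3 SD of them, cut at about 14% in these data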;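 note: 0% = plate median of compound wells and 100% = 10 µM Aha-Tn7 peptide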
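Test system: human clot-derived fibrin DD(E) complex / Quantity: 2 µM final DD(E) protein / Incubation: 10 min plus 3 h, room temperature / Measured by: fluorescence polarization / Benchmarks: high control of 10 µM Aha-Tn7 peptide / Replicates: singlicate testing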
mABHD4 conf = ABHD4 inhibitors, retest, confirmation, biochemical, fluorescence polarization, mouse; 55% of 1,800 active; AID 720658, 2013; inhibition, % at 8.92 µM; purified mABHD4, FP-Rh probe fluorescence polarization; shares compounds with ABHD4 inh;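 active = mean inhibition across replicates above the hit cutoff set in the primary screen, cut at about 30% in these data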;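 note: 0% = wild-type ABHD4 with DMSO and 100% = catalytically dead S159A mutant with DMSO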
* hit, by the source's call; · = no result shown. The list is not random: actives were taken first. Their share in the collection is about 1.3%.

SMILES	TCR-CD3 inh	HTRA1 inhibitor	DDE Tn6 FP inh	ABHD4 inh	DDE Tn7 FP inh	mABHD4 conf
CCC(C)Sc1ccc(-c2nc3ccc(C)cn3c2NC2CCCCC2)cc1 (stereo unspecified)	·	-12	·	·	·	·
CC(C)c1ccc(NC(=O)Nc2nc(C(N)C3CCCCC3)cs2)cc1 (stereo unspecified)	-9	·	0	31*	-1	32*
CCCCNc1c(-c2ccc(SC3CCCCC3)cc2)nc2ccccn12	0	-17	-8	44*	3	14
Cc1cccc(Nc2nc(NCc3ccco3)c3ccccc3n2)c1	6	-25	-18	39*	2	46*
O=C(NC1CCCCC1)c1sc(=S)n2c1[nH]c(=O)c1ccccc12	1	3	1	25	-7	·
O=C(CN1/C(=C(/O)c2ccccc2)C(=O)c2ccccc2S1(=O)=O)c1ccccc1	-1	7	9	10	9	·
O=C1NC(Cc2ccccc2)c2nc3cc(F)c(F)cc3c(=O)n2-c2ncccc21 (stereo unspecified)	9	-3	-4	1	4	·
Cc1[nH]n(-c2ccccc2)c(=O)c1C(C[N+](=O)[O-])c1ccc(Cl)cc1 (stereo unspecified)	7	5	-6	7	-6	·
C=CCn1c(O)c(C2=c3ccccc3=NC2=O)sc1=Nc1ccc(O)cc1	7	10	1	35*	0	73*
O=C1S/C(=C\c2ccc(O)c([N+](=O)[O-])c2)C(=O)N1c1ccccc1Cl	7	8	6	55*	1	44*
CC1=C(O)C(=O)C(C2=C(O)C(=O)C(C)=C(O)C2=O)=C(O)C1=O	0	33	5	40*	-3	38*
COC(=O)[C@@H](Cc1c[nH]c2ccccc12)NCc1cccc(B(O)O)c1	6	11	-2	67*	10	61*
COCc1cc(N2CCN(C(=O)OC(C)(C)C)C[C@@H]2C)ccc1N1CC[C@@H](O)C1	12	·	4	32*	-6	25
CCC/C=N/Nc1nc2ccccc2s1	-9	28	-1	50*	-4	17
C[C@H](CO)N1C[C@H](C)[C@@H](CN(C)S(C)(=O)=O)Oc2ccc(NC(=O)Nc3ccc(C(F)(F)F)cc3)cc2C1=O	4	-10	-7	-11	-6	·
CN(C)c1ccc(C=c2c3cc(O)ccc3n3c2cc(-c2ccccc2)[n+]3C)cc1	-29	-38	-12	-146	2	·
c1ccc(Nc2nc(NCc3ccco3)c3ccccc3n2)cc1	-10	-28	2	21	0	·
COc1ccc(C(=O)Oc2cc(OC)cc(OC)c2C(C)=O)cc1	-1	-4	-3	38*	0	41*
O=C(O)c1cc([N+](=O)[O-])c(NCCC2=CCCCC2)c([N+](=O)[O-])c1	0	-6	-3	55*	4	66*
CC(C)(C)C(=O)/C=C/Nc1ccccc1O	-1	8	3	30*	-5	1
CCN1C(=O)[C@H]2[C@@H](c3ccc(-c4ccc5c(c4)OCO5)c(OC)c3)N[C@@](C)(C(=O)OC)[C@H]2C1=O	-1	-2	4	2	-1	·
Cc1cc(NN=Cc2ccccn2)nc2ccccc12	-4	·	-2	43*	-5	27
CC1=Nc2nc(N3CCCCC3)c(C#N)c3c4c(nc(c23)N1)N(c1ccc(C(C)C)cc1)C(=O)C4	5	2	-1	44*	2	42*
C/C(=C\C(=O)c1ccc(Br)cc1)NCc1ccc2c(c1)OCO2	-2	-15	1	-1	-8	·
Cc1csc(=O)n1CC(=O)OCc1nnc(-c2ccc(Cl)cc2)o1	-3	7	-5	36*	-3	5
SMILES	TCR-CD3 inh	HTRA1 inhibitor	DDE Tn6 FP inh	ABHD4 inh	DDE Tn7 FP inh	mABHD4 conf
COc1ccc(N2CCN(C3CCCN(S(=O)(=O)c4ccc(C)cc4C)C3)CC2)cc1 (stereo unspecified)	7	3	5	5	7	·
Cc1nn(-c2ccccc2)c(C)c1/C=N/Nc1nc2ccccc2[nH]1	-5	19	-6	42*	-7	56*
Cc1ccccc1S(=O)(=O)NNC(=O)C(=O)NNc1ccccn1	-2	6	-3	35*	2	33*
O=C(CN1C(=O)CSc2ccc(C(F)(F)F)cc21)Nc1ccccc1	5	-14	8	-8	-3	·
CC(C)NS(=O)(=O)c1ccc(CCC(=O)Nc2ccc3c(c2)OCCO3)cc1	3	4	8	-5	0	·
Cn1c(=O)[nH]c(=O)c2c1nc1n2CCCS1	-1	5	-8	6	-6	·
CC(=O)c1ccc(N2CCN(C(=O)c3ccc4c(=O)[nH]c5c(C(=O)NC6CCCC6)sc(=S)n5c4c3)CC2)cc1	7	·	-7	34*	-6	27
CC(C)(C)c1ccc(/C=C2\Oc3cc(OC(=O)N4CCOCC4)ccc3C2=O)cc1	1	-2	-4	67*	-2	57*
CC(C)NC(=O)c1cc(C2CCCCN2C(=O)CCCc2ccccc2)on1 (stereo unspecified)	-3	·	0	2	-7	·
O=C(O)CCC(=O)Nc1ccc(N2CCCCCC2)cc1	-5	8	7	32*	0	12
COc1ccc(C(NC(C)=O)c2nccc3cc(OC)c(OC)cc23)cc1OC (stereo unspecified)	-7	-8	-3	-12	2	·
Oc1cccc(-c2nc3ccccc3s2)c1	5	-14	-8	-19	-12	·
COc1cc(N(C(C)=O)c2ccc(O)c(C(=O)O)c2)c2ncccc2c1	15	16	0	31*	-12	47*
CC(C)N1CC2(CC(c3ccccc3C(F)(F)F)=NO2)CN1C(=O)c1ccco1 (stereo unspecified)	10	5	-1	31*	-6	21
Cc1ccc(Nc2nc(-c3ccc(O)c(O)c3)cs2)nc1	13	·	-1	42*	-7	53*
CCCc1ccc(-c2cc(NC(=O)Cc3c[nH]c4ccccc34)ccc2Nc2cccnc2)cc1	9	·	6	42*	9	39*
O=C(CSc1cccc[n+]1[O-])NN(c1ccccc1)c1ccccc1	4	2	-5	8	-5	·
F[B-](F)(F)c1cc2ccccc2s1	7	2	-2	87*	-2	72*
Cc1cccc(O)c1C	2	-7	2	-1	2	·
Cc1nc(C)c(-c2csc(Nc3ccc(O)c(C(=O)O)c3)n2)s1	6	-3	-4	45*	8	31*
